Assay results taken from ChEMBL document CHEMBL1121813, “Dihydrochalcone sweeteners. A study of the atypical temporal phenomena” (1981).

How the values were obtained:
Assay type in all cases: functional
Homo sapiens [1] = species on record: Homo sapiens; assay: Sour character at a concentration of 246 ppm (mean value)
Homo sapiens [2] = species on record: Homo sapiens; assay: Salty character at a concentration of 246 ppm (mean value)
Homo sapiens [3] = species on record: Homo sapiens; assay: Sweet / Bitter character at a concentration of 246 ppm (mean value); 44/56
Homo sapiens [4] = species on record: Homo sapiens; assay: Number of taste judgments per compound
Homo sapiens [5] = species on record: Homo sapiens; assay: Intensity calculated on a weight basis relative to an 85500 ppm sucrose solution at a concentration of 246 ppm (mean value)
Outline: (§1)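 Trained human panel tasted aqueous solutions of purity-checked (≥95 weight percent) compounds cleared for mutagenicity and mouse oral toxicity. Weight-basis intensity I_w = perceived intensity × (85500 ppm sucrose / compound concentration in ppm). The mean is reported with 2S_m limits; data deviating excessively at 95% confidence were rejected by the t-value method.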

Homo sapiens [6] = species on record: Homo sapiens; assay: Bitter character at a concentration of 246 ppm (mean value)
Outline: (§2)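 Trained human panel tasted aqueous solutions. Each judge reported whether there was an aftertaste and its character (sweet, bitter or bitter-sweet). The value is the percentage of judgments reporting a bitter aftertaste.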

Homo sapiens [7] = species on record: Homo sapiens; assay: Intensity calculated on a molar basis relative to a 0.25 M sucrose solution at a concentration of 246 ppm (mean value)
Outline: (§3)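 Trained human judges tasted aqueous solutions of the test compound; compounds were first required to be ≥95 weight percent pure and free of mutagenicity (five Salmonella typhimurium strains, ± microsomal activation) and of single oral dose mouse toxicity. Molar intensity I_m = perceived intensity × (0.25 M sucrose / compound molar concentration). The mean is reported with 2S_m limits; outliers were rejected at 95% confidence by t-value.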

Homo sapiens [8] = species on record: Homo sapiens; assay: Percentage of judgments reporting an aftertaste at a concentration of 246 ppm and character thereof
Outline: (§4)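 Trained judges tasted aqueous solutions of the compounds, which had to be ≥95 weight percent pure and to have passed mutagenicity and single oral dose toxicity screening. The value is the percentage of panel judgments reporting an aftertaste. Where given, its character is recorded as sweet, bitter or bitter-sweet.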

Homo sapiens [9] = species on record: Homo sapiens; assay: Other taste character at a concentration of 246 ppm (mean value)
Outline: (§5)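 Trained human sensory panel (Swartz method) tasted dilute aqueous solutions of the compounds, which had to be ≥95 weight percent pure and free of mutagenicity and toxicity. Taste character is reported as the mean value with 2S_m limits. Data deviating excessively at the 95% confidence level were rejected by the t-value method.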

Homo sapiens [10] = species on record: Homo sapiens; assay: Sweet character at a concentration of 246 ppm (mean value)
Homo sapiens [11] = species on record: Homo sapiens; assay: Experimentally determined perceived intensity of compound at a concentration of 246 ppm (mean value)
Outline: (§6)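 Trained human sensory panel of judges tasted aqueous solutions of the compound. Samples had to be ≥95 weight % pure (HPLC, proton titration, Karl Fischer), non-mutagenic in five Salmonella typhimurium strains with and without microsomal activation, and non-toxic in a single-oral-dose mouse test. Perceived intensity (Ip) was read from time–intensity curves at 4- or 6-s intervals and averaged. Outliers at the 95% level were rejected by t-value. Values reported as mean (2Sm).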

Homo sapiens [12] = species on record: Homo sapiens; assay: Sour character at a concentration of 244 ppm (mean value)
Homo sapiens [13] = species on record: Homo sapiens; assay: Other taste character at a concentration of 244 ppm (mean value); outline: as §5
Homo sapiens [14] = species on record: Homo sapiens; assay: Salty character at a concentration of 244 ppm (mean value)
Homo sapiens [15] = species on record: Homo sapiens; assay: Experimentally determined perceived intensity of compound at a concentration of 244 ppm (mean value); outline: as §6
Homo sapiens [16] = species on record: Homo sapiens; assay: Sweet character at a concentration of 244 ppm (mean value)
Homo sapiens [17] = species on record: Homo sapiens; assay: Bitter character at a concentration of 244 ppm (mean value); outline: as §2
Homo sapiens [18] = species on record: Homo sapiens; assay: Intensity calculated on a weight basis relative to an 85500 ppm sucrose solution at a concentration of 244 ppm (mean value); outline: as §1
Homo sapiens [19] = species on record: Homo sapiens; assay: Intensity calculated on a molar basis relative to a 0.25 M sucrose solution at a concentration of 244 ppm (mean value); outline: as §3
Homo sapiens [20] = species on record: Homo sapiens; assay: Percentage of judgments reporting an aftertaste at a concentration of 244 ppm and character thereof; Bitter; outline: as §4
Homo sapiens [21] = species on record: Homo sapiens; assay: Sweet / Bitter character at a concentration of 244 ppm (mean value)
Homo sapiens [22] = species on record: Homo sapiens; assay: Other taste character at a concentration of 251 ppm (mean value); outline: as §5
Homo sapiens [23] = species on record: Homo sapiens; assay: Percentage of judgments reporting an aftertaste at a concentration of 251 ppm and character thereof
Outline: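 Trained human sensory panel; compounds tasted in aqueous solution. Before panel work, compounds had to be ≥95 weight percent pure (HPLC, proton titration, Karl Fischer) and free of mutagenicity (five Salmonella typhimurium strains, ± microsomal activation) and single oral dose mouse toxicity. Value is the percentage of judgments reporting an aftertaste, with its character recorded as sweet, bitter or bitter-sweet.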

Homo sapiens [24] = species on record: Homo sapiens; assay: Sweet / Bitter character at a concentration of 251 ppm (mean value); 51/49
Homo sapiens [25] = species on record: Homo sapiens; assay: Intensity calculated on a molar basis relative to a 0.25 M sucrose solution at a concentration of 251 ppm (mean value); outline: as §3
Homo sapiens [26] = species on record: Homo sapiens; assay: Bitter character at a concentration of 251 ppm (mean value); outline: as §2
Homo sapiens [27] = species on record: Homo sapiens; assay: Experimentally determined perceived intensity of compound at a concentration of 251 ppm (mean value); outline: as §6
Homo sapiens [28] = species on record: Homo sapiens; assay: Sweet character at a concentration of 251 ppm (mean value); outline: as §5
Homo sapiens [29] = species on record: Homo sapiens; assay: Sour character at a concentration of 251 ppm (mean value); outline: as §5
Homo sapiens [30] = species on record: Homo sapiens; assay: Salty character at a concentration of 251 ppm (mean value); outline: as §5
Homo sapiens [31] = species on record: Homo sapiens; assay: Intensity calculated on a weight basis relative to an 85500 ppm sucrose solution at a concentration of 251 ppm (mean value); outline: as §1
Homo sapiens [32] = species on record: Homo sapiens; assay: Sweet character at a concentration of 260 ppm (mean value)
Homo sapiens [33] = species on record: Homo sapiens; assay: Intensity calculated on a molar basis relative to a 0.25 M sucrose solution at a concentration of 260 ppm (mean value); outline: as §3
Homo sapiens [34] = species on record: Homo sapiens; assay: Intensity calculated on a weight basis relative to an 85500 ppm sucrose solution at a concentration of 260 ppm (mean value); outline: as §1
Homo sapiens [35] = species on record: Homo sapiens; assay: Bitter character at a concentration of 260 ppm (mean value); outline: as §2
Homo sapiens [36] = species on record: Homo sapiens; assay: Other taste character at a concentration of 260 ppm (mean value); outline: as §5
Homo sapiens [37] = species on record: Homo sapiens; assay: Percentage of judgments reporting an aftertaste at a concentration of 260 ppm and character thereof; outline: as §4
Homo sapiens [38] = species on record: Homo sapiens; assay: Salty character at a concentration of 260 ppm (mean value)
Homo sapiens [39] = species on record: Homo sapiens; assay: Experimentally determined perceived intensity of compound at a concentration of 260 ppm (mean value); outline: as §6
Homo sapiens [40] = species on record: Homo sapiens; assay: Sweet / Bitter character at a concentration of 260 ppm (mean value); 94/6
Homo sapiens [41] = species on record: Homo sapiens; assay: Sour character at a concentration of 260 ppm (mean value)
Homo sapiens [42] = species on record: Homo sapiens; assay: Sweet / Bitter character at a concentration of 240 ppm (mean value); 7/93
Homo sapiens [43] = species on record: Homo sapiens; assay: Intensity calculated on a weight basis relative to an 85500 ppm sucrose solution at a concentration of 240 ppm (mean value); outline: as §1
Homo sapiens [44] = species on record: Homo sapiens; assay: Experimentally determined perceived intensity of compound at a concentration of 240 ppm (mean value); outline: as §6
Homo sapiens [45] = species on record: Homo sapiens; assay: Bitter character at a concentration of 240 ppm (mean value); outline: as §2
Homo sapiens [46] = species on record: Homo sapiens; assay: Sour character at a concentration of 240 ppm (mean value); outline: as §5
Homo sapiens [47] = species on record: Homo sapiens; assay: Other taste character at a concentration of 240 ppm (mean value); outline: as §5
Homo sapiens [48] = species on record: Homo sapiens; assay: Intensity calculated on a molar basis relative to a 0.25 M sucrose solution at a concentration of 240 ppm (mean value); outline: as §3
Homo sapiens [49] = species on record: Homo sapiens; assay: Sweet character at a concentration of 240 ppm (mean value); outline: as §5
Homo sapiens [50] = species on record: Homo sapiens; assay: Salty character at a concentration of 240 ppm (mean value); outline: as §5
Homo sapiens [51] = species on record: Homo sapiens; assay: Percentage of judgments reporting an aftertaste at a concentration of 240 ppm and character thereof; outline: as §4

## O=C([O-])COc1cc(O)c(C(=O)CCc2cccc(O)c2)c(O)c1.[Na+]
Homo sapiens [1]
  Taste character: 0
Homo sapiens [2]
  Taste character: 0
Homo sapiens [3]
  Taste character: 44
Homo sapiens [4]
  Judgments: 12
Homo sapiens [5]
  IW: 76
Homo sapiens [6]
  Taste character: 49
Homo sapiens [7]
  IM: 79
Homo sapiens [8]
  Judgments: 62
Homo sapiens [9]
  Taste character: 13
Homo sapiens [10]
  Taste character: 38
Homo sapiens [11]
  IP: 0.22

## COc1ccc(CCC(=O)O)cc1O
Homo sapiens [12]
  Taste character: 69
Homo sapiens [4]
  Judgments: 8
Homo sapiens [13]
  Taste character: 3
Homo sapiens [14]
  Taste character: 0
Homo sapiens [15]
  IP: 0.6
Homo sapiens [16]
  Taste character: 0
Homo sapiens [17]
  Taste character: 28
Homo sapiens [18]
  IW: 210
Homo sapiens [19]
  IM: 120
Homo sapiens [20]
  Judgments: 50
Homo sapiens [21]
  Taste character: 0

## CCCOc1ccc(CCC(=O)c2c(O)cc(OCC(=O)[O-])cc2O)cc1O.[Na+]
Homo sapiens [22]
  Taste character: 23
Homo sapiens [23]
  Judgments: 100
Homo sapiens [24]
  Taste character: 51
Homo sapiens [4]
  Judgments: 12
Homo sapiens [25]
  IM: 300
Homo sapiens [26]
  Taste character: 38
Homo sapiens [27]
  IP: 0.72
Homo sapiens [28]
  Taste character: 39
Homo sapiens [29]
  Taste character: 0
Homo sapiens [30]
  Taste character: 0
Homo sapiens [31]
  IW: 240

## COc1ccc(CCC(=O)c2c(O)cc(OCC(=O)[O-])cc2O)cc1O.[Na+]
Homo sapiens [32]
  Taste character: 76
Homo sapiens [4]
  Judgments: 12
Homo sapiens [33]
  IM: 330
Homo sapiens [34]
  IW: 300
Homo sapiens [35]
  Taste character: 5
Homo sapiens [36]
  Taste character: 19
Homo sapiens [37]
  Judgments: 100
Homo sapiens [38]
  Taste character: 0
Homo sapiens [39]
  IP: 0.9
Homo sapiens [40]
  Taste character: 94
Homo sapiens [41]
  Taste character: 0

## COc1ccc(CCCc2c(O)cc(O)cc2O)cc1O
Homo sapiens [4]
  Judgments: 12
Homo sapiens [42]
  Taste character: 7
Homo sapiens [43]
  IW: 89
Homo sapiens [44]
  IP: 0.25
Homo sapiens [45]
  Taste character: 88
Homo sapiens [46]
  Taste character: 0
Homo sapiens [47]
  Taste character: 5
Homo sapiens [48]
  IM: 76
Homo sapiens [49]
  Taste character: 7
Homo sapiens [50]
  Taste character: 0
Homo sapiens [51]
  Judgments: 0
